Experimental findings from ChEMBL document CHEMBL3826951, “Discovery of Benzocycloalkane Derivatives Efficiently Blocking Bacterial Virulence for the Treatment of Methicillin-Resistant S. aureus (MRSA) Infections by Targeting Diapophytoene Desaturase (CrtN)” (J Med Chem, 2016) are described below.

Molecules are shown by their SMILES. Values after ≈ are worked out from the molar mass of the structure shown. Active and inactive are the calls of the source. No cut-off for these calls is given here.

The IC50 is the point on the concentration scale where inhibition reaches its midpoint. Usually solubility stands for the concentration that dissolves in the medium under given conditions. The low end stands for a poorly soluble substance, the high end for a readily soluble substance.

In data set [1] the target is T1, 4,4'-diapophytoene desaturase (4,4'-diaponeurosporene-forming) (Staphylococcus aureus (strain Newman), UniProt O07855).
T1 sequence (O07855 whole entry): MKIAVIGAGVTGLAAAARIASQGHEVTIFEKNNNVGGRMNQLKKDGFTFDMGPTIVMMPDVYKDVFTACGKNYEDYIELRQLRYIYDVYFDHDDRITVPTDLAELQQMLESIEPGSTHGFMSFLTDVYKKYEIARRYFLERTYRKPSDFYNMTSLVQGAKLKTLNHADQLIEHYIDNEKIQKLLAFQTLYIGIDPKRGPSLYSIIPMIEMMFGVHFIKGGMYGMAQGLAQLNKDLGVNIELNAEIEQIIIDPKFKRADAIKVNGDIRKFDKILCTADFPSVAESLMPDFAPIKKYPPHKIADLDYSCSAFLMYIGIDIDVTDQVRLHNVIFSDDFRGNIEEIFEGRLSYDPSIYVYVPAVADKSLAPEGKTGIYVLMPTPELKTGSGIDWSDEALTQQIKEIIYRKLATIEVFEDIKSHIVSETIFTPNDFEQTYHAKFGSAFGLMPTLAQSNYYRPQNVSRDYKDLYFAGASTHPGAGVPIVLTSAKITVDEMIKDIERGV
The data set is described as follows: Inhibition of diapophytoene desaturase in Staphylococcus aureus Newman assessed as reduction in staphyloxanthin pigment formation after 48 hrs by spectrophotometry. The arrangement: species or system Staphylococcus aureus subsp. aureus str. Newman.

Data set [2] in a line: Aqueous solubility of the compound in water after 24 hrs by HPLC method. Type of data set: physicochemical. Summed up: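 Excess solid stirred in pure water for 24 h, then filtered. Filtrate analysed by HPLC (10 µL injection). Concentration read against a calibration curve of peak area versus concentration, built from methanol solutions at 50–800 µg/mL.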
For data set [3], the target named is T1, 4,4'-diapophytoene desaturase (4,4'-diaponeurosporene-forming). The data set is described as follows: Inhibition of 6x-His-tagged Staphylococcus aureus diapophytoene desaturase expressed in Escherichia coli BL21 (DE3) using diapophytoene substrate after overnight incubation.
The test system of a further data set is Trichophyton rubrum. The data set is described as follows: Antifungal activity against naftifine-sensitive Trichophyton rubrum after 7 days by serial dilution method. Type of data set: functional. In outline:
(§1)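 Broth serial dilution in 96-well plates per NCCLS recommendations. Medium: RPMI 1640 buffered with 0.165 M MOPS. Fungi were ATCC strains or clinical isolates.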

The next data set concerns Trichophyton verrucosum. The data set is described as follows: Antifungal activity against naftifine-sensitive Trichophyton verrucosum after 7 days by serial dilution method. Type of data set: functional. In outline: as §1
For a further data set, the system named is Nannizzia gypsea. The data set is described as follows: Antifungal activity against naftifine-sensitive Microsporum gypseum after 7 days by serial dilution method. In kind it is functional. In outline:
as §1

The test system of data set [4] is Trichophyton mentagrophytes. As to the kind of experiment: Antifungal activity against naftifine-sensitive Trichophyton mentagrophytes after 7 days by serial dilution method. Type of data set: functional. Summed up:
as §1

Data set [5] has as its system Staphylococcus aureus. The data set is described as follows: Attenuation of methicillin-resistant Staphylococcus aureus Mu 50 virulence in BALB/c mouse systemic infection model assessed as decrease in bacterial survival in liver at 200 mg/kg, ip administered every 12 hrs for 108 hrs followed by bacterial challenge after first 12 hrs of compound dosing measured 5 days post infection. Type of data set: functional, Mu50. In outline: (§2)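 Female BALB/c mice, 6-8 weeks old. Dosed ip every 12 h for 108 h. Challenged with 100 µL at 12 h: 1.6 × 10^8 CFU Mu50 or 4 × 10^7 CFU USA400 MW2. Sacrificed 5 days post-infection. Livers and kidneys homogenised in PBS/0.1% Triton X-100, serially plated on TSA, CFU counted; two-tailed Mann-Whitney.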

Data set [6] concerns Staphylococcus aureus. The data set is described as follows: Attenuation of methicillin-resistant Staphylococcus aureus USA400 MW2 virulence in BALB/c mouse systemic infection model assessed as decrease in bacterial burden in liver at 200 mg/kg, ip administered every 12 hrs for 108 hrs followed by bacterial challenge after first 12 hrs of compound dosing measured 5 days post infection. In kind it is functional. Summed up:
as §2

For data set [7], the system named is Staphylococcus aureus. The data set is described as follows: Attenuation of methicillin-resistant Staphylococcus aureus Mu 50 virulence in BALB/c mouse systemic infection model assessed as decrease in bacterial survival in kidney at 200 mg/kg, ip administered every 12 hrs for 108 hrs followed by bacterial challenge after first 12 hrs of compound dosing measured 5 days post infection. Type of data set: functional, Mu50. Summed up:
as §2

Data set [8] has as its target T2, 4,4'-diapophytoene synthase (Staphylococcus aureus, UniProt A9JQL9).
T2 sequence (A9JQL9 whole entry): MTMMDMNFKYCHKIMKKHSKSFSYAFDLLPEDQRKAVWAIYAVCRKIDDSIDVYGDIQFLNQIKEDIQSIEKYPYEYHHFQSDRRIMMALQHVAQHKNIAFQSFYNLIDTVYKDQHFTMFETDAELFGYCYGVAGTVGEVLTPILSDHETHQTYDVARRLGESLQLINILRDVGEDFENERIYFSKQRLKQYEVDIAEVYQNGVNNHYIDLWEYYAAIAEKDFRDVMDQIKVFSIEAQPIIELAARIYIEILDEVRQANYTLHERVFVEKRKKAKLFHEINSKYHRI
The data set is described as follows: Inhibition of Staphylococcus aureus ATCC 27659 full length His-tagged dehydrosqualene synthase expressed in Escherichia coli BL21 (DE3) cells assessed as reduction in staphyloxanthin pigment formation after 72 hrs by spectrophotometric analysis.

For data set [9], the system named is Staphylococcus aureus. As to the kind of experiment: Attenuation of methicillin-resistant Staphylococcus aureus Mu 50 virulence in BALB/c mouse systemic infection model assessed as decrease in bacterial survival in kidney at 50 mg/kg, ip administered every 12 hrs for 108 hrs followed by bacterial challenge after first 12 hrs of compound dosing measured 5 days post infection. Conditions: Mu50. In kind it is functional. In outline:
as §2

Data set [10] concerns Staphylococcus aureus. As to the kind of experiment: Attenuation of methicillin-resistant Staphylococcus aureus USA400 MW2 virulence in BALB/c mouse systemic infection model assessed as decrease in bacterial burden in liver at 50 mg/kg, ip administered every 12 hrs for 108 hrs followed by bacterial challenge after first 12 hrs of compound dosing measured 5 days post infection. Type of data set: functional. Summed up: as §2

Data set [11] concerns Staphylococcus aureus. The data set is described as follows: Attenuation of methicillin-resistant Staphylococcus aureus Mu 50 virulence in BALB/c mouse systemic infection model assessed as decrease in bacterial survival in liver at 50 mg/kg, ip administered every 12 hrs for 108 hrs followed by bacterial challenge after first 12 hrs of compound dosing measured 5 days post infection. Type of data set: functional. Conditions: Mu50. In outline:
as §2

Consider `CN(C/C=C/c1ccc(Cl)cc1)Cc1ccc2c(c1)CCCC2`, for which the IC50 in data set [1] worked out at 12.8 nM. Turning to `CN(C/C=C/c1ccccc1)Cc1ccc2c(c1)CCCCC2`, in data set [1], the half-maximal inhibitory concentration (IC50) was determined as 202 nM. For `CN(C/C=C/c1ccccc1[N+](=O)[O-])Cc1ccc2c(c1)CCCCC2`, the IC50 in data set [1] was above 5000 nM. `CN(C/C=C/c1ccco1)Cc1ccc2c(c1)CCCCC2`: in data set [1], the IC50 was above 2500 nM. The same measure, in the same setting: to `Cc1cccc(/C=C/CN(C)Cc2ccc3c(c2)CCCCC3)c1` belongs 770 nM. For the molecule `C(/C=C/c1ccccc1)=C\COCc1ccc2c(c1)CCCCC2`, the IC50 in data set [1] was above 20000 nM. As for `CN(C/C=C/c1ccc(C(F)(F)F)cc1)Cc1ccc2c(c1)CCCC2.Cl`, the IC50 is 1.9 nM in data set [1] and 500 nM in data set [3]. This molecule registered a solubility at 24 h in [2] of 690 µg/mL. Take `Cc1ccc(/C=C/CN(C)Cc2ccc3c(c2)CCCCC3)cc1`: the IC50 in [1] was found to be 31 nM.

For the molecule `C/C=C/CN(C)Cc1ccc2c(c1)CCCCC2`, in data set [1], the IC50 was above 50000 nM.

Take `CN(C/C=C/Cc1ccccc1)Cc1ccc2c(c1)CCCCC2`: the IC50 in data set [1] was above 10000 nM. Consider `CN(C/C=C/C=C/c1ccccc1)Cc1ccc2c(c1)CCCCC2`, for which, in data set [1], the IC50 was 12.2 nM. In the case of `CN(C/C=C/c1ccccc1)Cc1ccc2c(c1)CCCC2`, the IC50 in data set [1] is 603 nM.

`CN(CCCc1ccccc1)Cc1ccc2c(c1)CCCCC2`: the IC50 in data set [1] is above 10000 nM. Regarding `C[C@@H](c1ncncc1F)[C@](O)(Cn1cncn1)c1ccc(F)cc1F` [VORICONAZOLE], the “MIC=<80” value in the data set with Trichophyton rubrum came to 0.03125 µg/mL (≈ 0.0895 µM); against Trichophyton verrucosum it was 0.03125 µg/mL (≈ 0.0895 µM); in the data set on Nannizzia gypsea, 0.25 µg/mL (≈ 0.716 µM); in data set [4], 0.03125 µg/mL (≈ 0.0895 µM).

On to `CN(C/C=C/c1ccccc1F)Cc1ccc2c(c1)CCCCC2`, for which the IC50 in data set [1] came out at 246 nM. Turning to `COc1ccc(/C=C/CN(C)Cc2ccc3c(c2)CCCC3)cc1`, the IC50 in data set [1] stood at 12.2 nM.

For the molecule `CN(C/C=C/c1ccc(Br)cc1)Cc1ccc2c(c1)CCCCC2.Cl`, the IC50 in [1] came to 7.8 nM; in data set [3], 410 nM. This molecule also yielded a solubility at 24 h in [2] of 570 µg/mL.

On to `CN(C/C=C/c1ccc(F)cc1)Cc1ccc2c(c1)CCCCC2`, for which, in data set [1], the IC50 stood at 39.4 nM. The same measure, in the same setting: the figure for `CN(C/C=C/C1CCCCC1)Cc1ccc2c(c1)CCCCC2` is above 10000 nM. Consider `OC(Cn1cncn1)(Cn1cncn1)c1ccc(F)cc1F` [FLUCONAZOLE], for which the “MIC=<80” value against Trichophyton rubrum came out at 1 µg/mL (≈ 3.27 µM); in the data set with Trichophyton verrucosum it was 2 µg/mL (≈ 6.53 µM); against Nannizzia gypsea, 8 µg/mL (≈ 26.1 µM); in data set [4] it was 2 µg/mL (≈ 6.53 µM).

In the case of `CN(C/C=C/c1ccc([N+](=O)[O-])cc1)Cc1ccc2c(c1)CCCCC2`, the IC50 in data set [1] is 12.4 nM.

Consider `O=P([O-])([O-])C(CCCc1cccc(Oc2ccccc2)c1)S(=O)(=O)[O-].[K+].[K+].[K+]` (stereo not given), for which the Activity in the data set with Staphylococcus aureus [5] stood at 2.84 log10CFU; with Staphylococcus aureus [6], 1.59 log10CFU; in the data set on Staphylococcus aureus [7], 0.3 log10CFU. For the same molecule, the IC50 in data set [8] was determined as 83.4 nM. In addition, the outcome with Staphylococcus aureus [9] and with Staphylococcus aureus [10] was inactive. Besides, the result in the data set with Staphylococcus aureus [11] was Active. Turning to `C(=C\c1ccccc1)/CNCc1ccc2c(c1)CCCCC2`, the IC50 in [1] is above 10000 nM. Turning to `C/C(=C\c1ccccc1)CN(C)Cc1ccc2c(c1)CCCCC2`, the IC50 in data set [1] was above 10000 nM. `CN(C/C=C/c1ccccc1)Cc1cccc2c1CCC2`: in data set [1], the half-maximal inhibitory concentration (IC50) was above 2500 nM.

Consider `CN(C/C=C/c1ccccc1)Cc1cccc2c1CCCCC2`, for which the IC50 in data set [1] is above 10000 nM. In the case of `CN(C/C=C/c1ccc([N+](=O)[O-])cc1)Cc1ccc2c(c1)CCCC2`, the IC50 in data set [1] came out at 94.5 nM. `CN(C/C=C/c1cccc([N+](=O)[O-])c1)Cc1ccc2c(c1)CCCCC2`: the IC50 in data set [1] was above 1000 nM. Turning to `CCN(C/C=C/c1ccccc1)Cc1ccc2c(c1)CCCCC2`, in data set [1], the IC50 is above 1250 nM.

With `CN(CC#Cc1ccccc1)Cc1ccc2c(c1)CCCCC2`, in data set [1], the 50% inhibitory concentration (IC50) was above 1250 nM. For the molecule `C(=C\c1ccccc1)/COCc1ccc2c(c1)CCCCC2`, the IC50 in data set [1] was above 20000 nM.

Regarding `CN(C/C=C/c1ccccc1)Cc1ccc2c(c1)CCC2`, in data set [1], the IC50 turned out to be 808 nM. `c1ccc(CCCOCc2ccc3c(c2)CCCCC3)cc1`: the IC50 in data set [1] was above 20000 nM. Turning to `CN(C/C=C/c1ccc(Br)cc1)Cc1ccc2c(c1)CCCC2.Cl`, the IC50 in data set [1] worked out at 1.3 nM; in [3], 450 nM. The molecule also showed a solubility at 24 h in [2] of 2100 µg/mL.

For `CN(C/C=C/c1ccc(C(F)(F)F)cc1)Cc1ccc2c(c1)CCCCC2`, in [1], the IC50 came out at 10 nM. For `CN(C/C=C/c1ccc(Cl)cc1)Cc1ccc2c(c1)CCCCC2`, the concentration for half-maximal inhibition (IC50) in data set [1] is 8.8 nM. On to `CC(C)N(C/C=C/c1ccccc1)Cc1ccc2c(c1)CCCCC2`, for which, in data set [1], the IC50 was above 10000 nM. For the molecule `CC(=O)N1CCN(c2ccc(OCC3COC(Cn4ccnc4)(c4ccc(Cl)cc4Cl)O3)cc2)CC1` (stereo not given) [KETOCONAZOLE], the “MIC=<80” value against Trichophyton rubrum is 0.5 µg/mL (≈ 0.941 µM); in the data set with Trichophyton verrucosum, 0.0625 µg/mL (≈ 0.118 µM); against Nannizzia gypsea, 2 µg/mL (≈ 3.76 µM); in [4], 0.0625 µg/mL (≈ 0.118 µM). For `CN(C/C=C/c1ccccc1)Cc1cccc2c1CCCC2`, in data set [1], the IC50 is above 1000 nM.
